Experimental data taken from ChEMBL document CHEMBL4414639, “Synthesis, Pharmacological Characterization, and Structure-Activity Relationships of Noncanonical Selective Agonists for α7 nAChRs” (J Med Chem, 2019).
Calls of active or inactive are those of the source. No cut-off for these calls is given here.

Tests used:
[1] = biological target: T1, Neuronal acetylcholine receptor; alpha4/beta2 (Homo sapiens) (UniProt P17787+P43681); assay: Antagonist activity at alpha4beta2 nAChR (unknown origin) transfected in HEK cells assessed as decrease in epibatidine-induced intracellular calcium release incubated for 30 mins by FRET assay
[2] = biological target: T2, Neuronal acetylcholine receptor subunit alpha-7 (Homo sapiens, UniProt P36544); assay: Agonist activity at human alpha7 nAChR transfected in HEK cells assessed as increase in intracellular calcium release incubated for 30 mins in presence of PNU-120596 by FRET assay; format: cell-based
T2 sequence (P36544 whole entry): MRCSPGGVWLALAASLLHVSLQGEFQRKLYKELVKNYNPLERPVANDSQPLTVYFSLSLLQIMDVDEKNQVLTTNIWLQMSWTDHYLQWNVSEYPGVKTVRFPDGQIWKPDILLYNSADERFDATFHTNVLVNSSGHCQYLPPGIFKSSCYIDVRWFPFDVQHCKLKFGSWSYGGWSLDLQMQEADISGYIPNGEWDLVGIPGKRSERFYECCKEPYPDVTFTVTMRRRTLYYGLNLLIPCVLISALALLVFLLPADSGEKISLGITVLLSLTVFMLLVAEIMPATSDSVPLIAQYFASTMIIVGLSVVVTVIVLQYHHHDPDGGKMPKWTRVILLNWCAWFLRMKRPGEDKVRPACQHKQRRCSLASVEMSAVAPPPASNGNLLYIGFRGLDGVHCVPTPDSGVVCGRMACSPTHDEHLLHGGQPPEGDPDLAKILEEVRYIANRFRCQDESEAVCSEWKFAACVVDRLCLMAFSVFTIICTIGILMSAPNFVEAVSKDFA
How it was run: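 HEK cell line stably expressing α7 nAChR and the CNiFER (TN-XXL) biosensor, grown in DMEM + 10% FBS, 1% glutamine, 37 °C, 6% CO2. Cells preincubated 30 min at 37 °C in aCSF containing 10 μM PNU-120596 (final). Agonist injected at 30 s. FRET ratio (527/485 nm) followed over 120 s at 37 °C, triplicate wells. EC50 from variable-slope sigmoidal fit of mean peak ratios, normalized to the 316 μM response.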

[3] = biological target: T3, 5-hydroxytryptamine receptor 3A (Homo sapiens) (UniProt P46098); assay: Antagonist activity at 5HT3A (unknown origin) transfected in HEK cells assessed as decrease in agonist-induced intracellular calcium release incubated for 30 mins by FRET assay; format: cell-based
T3 sequence (whole entry): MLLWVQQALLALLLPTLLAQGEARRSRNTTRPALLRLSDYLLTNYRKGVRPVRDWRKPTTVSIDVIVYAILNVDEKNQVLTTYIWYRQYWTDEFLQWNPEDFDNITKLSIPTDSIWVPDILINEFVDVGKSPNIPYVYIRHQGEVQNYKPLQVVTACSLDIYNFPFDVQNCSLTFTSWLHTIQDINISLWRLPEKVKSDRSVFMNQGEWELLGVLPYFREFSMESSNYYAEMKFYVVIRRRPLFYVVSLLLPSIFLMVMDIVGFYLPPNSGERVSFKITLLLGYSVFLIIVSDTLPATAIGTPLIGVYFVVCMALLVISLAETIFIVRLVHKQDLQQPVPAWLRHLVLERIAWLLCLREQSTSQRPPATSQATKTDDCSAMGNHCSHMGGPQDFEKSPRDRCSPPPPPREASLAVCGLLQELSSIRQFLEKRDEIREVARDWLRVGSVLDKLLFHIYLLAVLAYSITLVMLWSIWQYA
How it was run: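 CNiFER HEK cell monolayers stably expressing the receptor. Test compound at three concentrations in aCSF, preincubated 30 min at 37 °C, 6% CO2, before agonist addition: epibatidine for α4β2, 5-HT for 5-HT3A. TN-XXL FRET ratio (527/485 nm) read over 120 s at 37 °C, agonist injected at 30 s, triplicate wells. Agonist EC50 shifts fitted. KA computed as [A]/(DR−1) (competitive) or [A]/(Δmax/Δ−1) (noncompetitive). At least three independent experiments. α4β2 stoichiometry not distinguished.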

[4] = biological target: T2, Neuronal acetylcholine receptor subunit alpha-7; assay: Agonist activity at human alpha7 nAChR expressed in Xenopus laevis oocytes assessed as increase in channel currents at 30 uM at -60 mV holding potential followed washout for 211 sec and then 60 uM of Ach was applied by two electrode voltage clamp assay
[5] = biological target: T1, Neuronal acetylcholine receptor; alpha4/beta2 (Homo sapiens); assay: Agonist activity at human (alpha4)2 (beta2)3 nAChR expressed in Xenopus laevis oocytes assessed as increase in channel currents at 30 uM at -60 mV holding potential by two electrode voltage clamp assay; format: cell-based
How it was run: (§1)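 Two-electrode voltage clamp on oocytes at -60 mV in Ringer's (115 mM NaCl, 2.5 mM KCl, 1.8 mM CaCl2, 10 mM HEPES, 1 µM atropine, pH 7.2), 4 mL/min flow. Test compound applied 6 s, then 271 s washout. Normalized to mean of two ACh precontrols: 30 µM for α1β1εδ, 100 µM for α3β4, 100 µM for LS α4β2, 10 µM for HS α4β2.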

[6] = biological target: T1, Neuronal acetylcholine receptor; alpha4/beta2 (Homo sapiens); assay: Agonist activity at human (alpha4)3 (beta2)2 nAChR expressed in Xenopus laevis oocytes assessed as increase in channel currents at 30 uM at -60 mV holding potential by two electrode voltage clamp assay; format: cell-based
How it was run: as §1

[7] = biological target: T1, Neuronal acetylcholine receptor; alpha4/beta2 (Homo sapiens); assay: Inhibition of human (alpha4)3 (beta2)2 nAChR expressed in Xenopus laevis oocytes assessed as increase in channel currents at 30 uM at -60 mV holding potential by two electrode voltage clamp assay; format: cell-based
[8] = biological target: T2, Neuronal acetylcholine receptor subunit alpha-7; assay: Inhibition of human alpha7 nAChR expressed in Xenopus laevis oocytes assessed as decrease in ACh-induced channel currents at -60 mV holding potential by two electrode voltage clamp assay; format: cell-based
How it was run: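 Human α7 nAChR in oocytes under two-electrode voltage clamp at -60 mV, Ringer's pH 7.2, 2 mL/min. Test compound applied 12 s with 211 s washout, then 60 µM ACh applied. ACh response normalized to the mean of two ACh precontrols per oocyte. Inhibition concentration-response curves from six cells, Hill equation fit.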

[9] = biological target: T2, Neuronal acetylcholine receptor subunit alpha-7; assay: Agonist activity at human alpha7 nAChR expressed in Xenopus laevis oocytes assessed as increase in channel currents at 30 uM at -60 mV holding potential by two electrode voltage clamp assay; format: cell-based
How it was run: (§2)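 Oocytes expressing human α7 nAChR (with human RIC-3 cDNA available), clamped at -60 mV in Ringer's pH 7.2 with 1 µM atropine, 2 mL/min flow. Drug applied 12 s, 211 s washout. Responses normalized to mean of two 60 µM ACh precontrol responses per oocyte. Data from six cells. Concentration-response data fit to the Hill equation. Sequence included 30 µM test compound, then 60 µM ACh, then 10 µM PNU-120596.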

[10] = biological target: T1, Neuronal acetylcholine receptor; alpha4/beta2 (Homo sapiens); assay: Inhibition of human (alpha4)2 (beta2)3 nAChR expressed in Xenopus laevis oocytes assessed as increase in channel currents at 30 uM at -60 mV holding potential by two electrode voltage clamp assay; format: cell-based
[11] = biological target: T4, Neuronal acetylcholine receptor; alpha3/beta4 (Homo sapiens) (UniProt P30926+P32297); assay: Inhibition of human alpha3beta4 nAChR expressed in Xenopus laevis oocytes assessed as increase in channel currents at 30 uM at -60 mV holding potential by two electrode voltage clamp assay; format: cell-based
[12] = biological target: T4, Neuronal acetylcholine receptor; alpha3/beta4 (Homo sapiens); assay: Agonist activity at human alpha3beta4 nAChR expressed in Xenopus laevis oocytes assessed as increase in channel currents at 30 uM at -60 mV holding potential by two electrode voltage clamp assay; format: cell-based
How it was run: as §1

[13] = biological target: T2, Neuronal acetylcholine receptor subunit alpha-7; assay: Agonist activity at human alpha7 nAChR expressed in Xenopus laevis oocytes assessed as increase in channel currents at 30 uM at -60 mV holding potential in presence of 10 uM PNU-120596 by two electrode voltage clamp assay; format: cell-based
How it was run: as §2

[14] = biological target: T2, Neuronal acetylcholine receptor subunit alpha-7; assay: Agonist activity at human alpha7 nAChR expressed in Xenopus laevis oocytes assessed as increase in channel currents at -60 mV holding potential by two electrode voltage clamp assay relative Ach; format: cell-based
How it was run: as §2

[15] = species on record: Mus musculus; assay: Inhibition of mouse alpha1beta1epsilondelta nAChR expressed in Xenopus laevis oocytes assessed as increase in channel currents at 30 uM at -60 mV holding potential by two electrode voltage clamp assay; format: cell-based
[16] = species on record: Mus musculus; assay: Agonist activity at mouse alpha1beta1epsilondelta nAChR expressed in Xenopus laevis oocytes assessed as increase in channel currents at 30 uM at -60 mV holding potential by two electrode voltage clamp assay; format: cell-based
How it was run: as §1

SMILES | Ka [1] [µM] | EC50 [2] [nM] | Ka [3] [µM] | other results
CSc1ccccc1-c1cc(N(Cc2ccccn2)Cc2ccccn2)nc(N)n1 | 4.3 | 240 | > 10 | 
COc1ccccc1-c1cc(N(Cc2ccccn2)Cc2ccccn2)nc([S+](C)[O-])n1 (configuration not stated) | > 10 | 920 | > 10 | 
Nc1nc(-c2ccccc2Cl)cc(N(Cc2ccccn2)Cc2ccccn2)n1 | 3.4 | 160 | > 10 | 
COc1ccc(-c2cc(N(Cc3ccccn3)Cc3ccccn3)ncn2)c(F)c1 | 3 | 69 | 5.4 | Activity [4]: inactive; Activity [5]: inactive; Activity [6]: inactive; inhibition [7]: inactive; IC50 [8]: 1300 nM; Activity [9]: Active; inhibition [10]: inactive; inhibition [11]: Active; Activity [12]: inactive; Activity [13]: Active; EC50 [14]: 600 nM; Imax [14]: 0.53; inhibition activity (active/inactive) [15]: Active; Activity [16]: inactive
COc1cccc(OC)c1-c1cc(N(Cc2ccccn2)Cc2ccccn2)nc(N)n1 | 7.1 | 5400 | > 10 | 
COc1ccccc1-c1cc(N(Cc2ccccn2)Cc2ccccn2)nc(SC)n1 | 1.1 | 110 | 2.8 | 
COc1cc(F)ccc1-c1cc(N(Cc2ccccn2)Cc2ccccn2)nc(N)n1 | 4.8 | 120 | > 10 | 
c1ccc(CN(Cc2ccccn2)c2cc(-c3ccsc3)ncn2)nc1 | > 10 | 2100 | > 10 | 
CSc1nc(-c2ccsc2)cc(N(Cc2ccccn2)Cc2ccccn2)n1 | 3.4 | 1800 | 2.2 | 
c1ccc(CN(Cc2ccccn2)c2cc(N3CCOCC3)ncn2)nc1 | > 10 | > 13300 | > 10 | 
CC(C)COc1ccccc1-c1cc(N(Cc2ccccn2)Cc2ccccn2)nc(N)n1 | 1.3 | 1600 | 5.5 | 
FC(F)(F)c1nc(-c2ccsc2)cc(N(Cc2ccccn2)Cc2ccccn2)n1 | 0.96 | 2500 | 3.6 | 
COc1ccccc1-c1cc(N(Cc2ccccn2)Cc2ccccn2)nc(C(F)(F)F)n1 | 1.7 | 530 | 3.7 | 
COc1ccccc1-c1cc(N(Cc2ccccn2)Cc2ccccn2)ncn1 | 7.9 | 140 | > 10 | Activity [4]: inactive; Activity [5]: inactive; Activity [6]: inactive; inhibition [7]: inactive; IC50 [8]: 3500 nM; Activity [9]: Active; inhibition [10]: inactive; inhibition [11]: Active; Activity [12]: inactive; Activity [13]: Active; EC50 [14]: 3350 nM; Imax [14]: 0.89; inhibition activity (active/inactive) [15]: Active; Activity [16]: inactive
COc1ccccc1-c1cc(N(Cc2ccccc2)Cc2ccccn2)nc(N)n1 | 1.3 | > 13300 | 4.1 | 
CC(C)Oc1ccccc1-c1cc(N(Cc2ccccn2)Cc2ccccn2)nc(N)n1 | 1.5 | 890 | > 10 | 
COc1ccccc1-c1cc(N(Cc2ccccn2)Cc2ccccn2)nc(S(C)(=O)=O)n1 | 7.2 | 690 | > 10 | 
Fc1ccccc1-c1cc(N(Cc2ccccn2)Cc2ccccn2)ncn1 | 5.6 | 360 | 8.4 | 
COc1ccc(-c2cc(N(Cc3ccccn3)Cc3ccccn3)nc(N)n2)c(F)c1 | 3.2 | 30 | 5.3 | Activity [4]: inactive; Activity [5]: inactive; Activity [6]: inactive; inhibition [7]: inactive; IC50 [8]: 470 nM; Activity [9]: Active; inhibition [10]: inactive; inhibition [11]: Active; Activity [12]: inactive; Activity [13]: Active; EC50 [14]: 110 nM; Imax [14]: 0.84; inhibition activity (active/inactive) [15]: Active; Activity [16]: inactive
COc1ncccc1-c1cc(N(Cc2ccccn2)Cc2ccccn2)nc(N)n1 | > 10 | 230 | > 10 | 
